According to ChEMBL document CHEMBL1131828, “Synthesis and biological evaluation of a new class of vaccine adjuvants: aminoalkyl glucosaminide 4-phosphates (AGPs)” (1999):
Converted amounts (≈) assume the structure as drawn.

Experiments:
Format in all cases: functional
Oryctolagus cuniculus = species on record: Oryctolagus cuniculus; test: Minimum pyrogenic dose was determined for Febrile response in a standard 3-rabbit USP pyrogen test by injecting compound in the marginal ear vein
Outline: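 Test article dissolved in EtOH, then diluted with D5W to the desired concentrations just before injection. The minimal pyrogenic dose is the dose at which the summed temperature rise over the three rabbits reaches at least 1.2 °C.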

Homo sapiens [1] = species on record: Homo sapiens; test: Relative ex vivo induction of TNF-alpha in human whole blood stimulated with 10 ug/mL
Outline: (§1)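 Human whole blood was stimulated with sample, and cell-associated TNF-α and IL-1β were measured by sandwich ELISA. Relative induction below 0.05 was scored as not detected.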

Mus musculus [2] = species on record: Mus musculus; test: Half-maximal response in vitro using peritoneal exudate cells from Propionibacterium acnes-primed mice; details: read-out: ED50 (the source's name)
Homo sapiens [3] = species on record: Homo sapiens; test: Relative ex vivo induction of IL1-beta in human whole blood stimulated with 10 ug/mL; outline: as §1
Mus musculus [4] = species on record: Mus musculus; test: Percent of cytotoxicity was determined for augment vaccine-induced CTL's against EG.7-ova target cells in two separate murine models
Outline: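 C57BL/6 (H-2b) mice, 6 per group, were immunized on days 0 and 14 with a 2.5% oil-water emulsion containing 25 µg ovalbumin plus test article. On day 21, spleens were tested for ovalbumin-specific CTL against 51Cr-labeled E.G7-ova target cells, an ovalbumin-transfected line. Read-out was percent specific lysis.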

Mus musculus [5] = species on record: Mus musculus; test: Ability to enhance antibody response to tetanus toxoid vaccine, IgG1
Outline: (§2)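 Mice were immunized with tetanus toxoid in an oil-water emulsion with test article, then boosted 21 days after the primary dose. Serum was taken 14 days after the second injection and assayed by ELISA. Values are test titers divided by the titer of controls given oil-water vehicle with tetanus toxoid only.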

Mus musculus [6] = species on record: Mus musculus; test: Ability to enhance antibody response to tetanus toxoid vaccine, IgG2b; outline: as §2
Mus musculus [7] = species on record: Mus musculus; test: Ability to enhance antibody response to tetanus toxoid vaccine, total Immunoglobulin (Ig); outline: as §2
Mus musculus [8] = species on record: Mus musculus; test: Ability to enhance antibody response to tetanus toxoid vaccine, IgG2a; outline: as §2

| SMILES | Dose (Oryctolagus cuniculus) [µg/kg] | Cytokine induction (Homo sapiens [1]) | EC50 (Mus musculus [2]) [ng/mL] | Cytokine induction (Homo sapiens [3]) | Cytotoxicity (Mus musculus [4]) [%] | Response (Mus musculus [5]) | Response (Mus musculus [6]) | Response (Mus musculus [7]) | Response (Mus musculus [8]) |
| --- | --- | --- | --- | --- | --- | --- | --- | --- | --- |
| CCCCCCCCCCCCCC(=O)O[C@H](CCCCCCCCCCC)CC(=O)NCCO[C@@H]1OC(CO)[C@H](OP(=O)(O)O)C(OC(=O)C[C@@H](CCCCCCCCCCC)OC(=O)CCCCCCCCCCCCC)[C@@H]1NC(=O)C[C@@H](CCCCCCCCCCC)OC(=O)CCCCCCCCCCCCC (some centres undefined) | 10 | 0.3 | 100 (≈ 62 nM) | 0.3 | 59 |  |  |  |  |
| CCCCCCCCCCCCCC(=O)O[C@H](CCCCCCCCCCC)CC(=O)NCCCO[C@@H]1OC(CO)[C@H](OP(=O)(O)O)C(OC(=O)C[C@@H](CCCCCCCCCCC)OC(=O)CCCCCCCCCCCCC)[C@@H]1NC(=O)C[C@@H](CCCCCCCCCCC)OC(=O)CCCCCCCCCCCCC (some centres undefined) | 10 | 2.3 | 8 (≈ 4.92 nM) | 3.5 | 38 | 2.2 | 6.1 | 4.7 | 5.8 |
| CCCCCCCCCCC[C@H](CC(=O)NC(CO[C@@H]1OC(CO)[C@H](OP(=O)(O)O)C(OC(=O)C[C@@H](CCCCCCCCCCC)OC(=O)CCCCC)[C@@H]1NC(=O)C[C@@H](CCCCCCCCCCC)OC(=O)CCCCC)C(=O)O)OC(=O)CCCCC (some centres undefined) | <2.5 |  | > 10000 |  |  | 1.3 | 0.9 | 1.1 | 0.3 |
| CCCCCCCCCCCCCC(=O)O[C@H](CCCCCCCCCCC)CC(=O)NCCCCCCCCO[C@@H]1OC(CO)[C@H](OP(=O)(O)O)C(OC(=O)C[C@@H](CCCCCCCCCCC)OC(=O)CCCCCCCCCCCCC)[C@@H]1NC(=O)C[C@@H](CCCCCCCCCCC)OC(=O)CCCCCCCCCCCCC (some centres undefined) | >10 |  | > 10000 |  |  |  |  |  |  |
| CCCCCCCCCCC[C@H](CC(=O)NCCO[C@@H]1OC(CO)[C@H](OP(=O)(O)O)C(OC(=O)C[C@@H](CCCCCCCCCCC)OC(=O)CCCCCCCCC)[C@@H]1NC(=O)C[C@@H](CCCCCCCCCCC)OC(=O)CCCCCCCCC)OC(=O)CCCCCCCCC (some centres undefined) | 10 | 1.3 | 0.5 (≈ 0.346 nM) | 1.9 | 36 |  |  |  |  |
| CCCCCCCCCCCCCC(=O)O[C@H](CCCCCCCCCCC)CC(=O)NC(CO[C@@H]1OC(CO)[C@H](OP(=O)(O)O)C(OC(=O)C[C@@H](CCCCCCCCCCC)OC(=O)CCCCCCCCCCCCC)[C@@H]1NC(=O)C[C@@H](CCCCCCCCCCC)OC(=O)CCCCCCCCCCCCC)C(=O)O (some centres undefined) | 0.6 | 1.7 | 3 (≈ 1.81 nM) | 4.8 | 14 | 1.9 | 0.9 | 3.6 | 2.1 |
| CCCCCCCCCCC[C@H](CC(=O)NC(CO[C@@H]1OC(CO)[C@H](OP(=O)(O)O)C(OC(=O)C[C@@H](CCCCCCCCCCC)OC(=O)CCCCCCC)[C@@H]1NC(=O)C[C@@H](CCCCCCCCCCC)OC(=O)CCCCCCC)C(=O)O)OC(=O)CCCCCCC (some centres undefined) | <2.5 |  | 33 (≈ 23.5 nM) |  |  |  |  |  |  |
| CCCCCCCCCCCCCC(=O)O[C@H](CCCCCCCCCCC)CC(=O)NCCCCCCO[C@@H]1OC(CO)[C@H](OP(=O)(O)O)C(OC(=O)C[C@@H](CCCCCCCCCCC)OC(=O)CCCCCCCCCCCCC)[C@@H]1NC(=O)C[C@@H](CCCCCCCCCCC)OC(=O)CCCCCCCCCCCCC (some centres undefined) | >10 |  | 160 (≈ 95.9 nM) |  |  |  |  |  |  |
| CCCCCCCCCCC[C@H](CC(=O)N[C@H](CO[C@@H]1OC(CO)[C@H](OP(=O)(O)O)C(OC(=O)C[C@@H](CCCCCCCCCCC)OC(=O)CCCCCCCCC)[C@@H]1NC(=O)C[C@@H](CCCCCCCCCCC)OC(=O)CCCCCCCCC)C(=O)O)OC(=O)CCCCCCCCC (some centres undefined) | <2.5 | 1.5 | 0.3 (≈ 0.202 nM) | 0.6 |  |  |  |  |  |
| CCCCCCCCCCCCCC(=O)O[C@H](CCCCCCCCCCC)CC(=O)N[C@@H](CO)CO[C@@H]1OC(CO)[C@H](OP(=O)(O)O)C(OC(=O)C[C@@H](CCCCCCCCCCC)OC(=O)CCCCCCCCCCCCC)[C@@H]1NC(=O)C[C@@H](CCCCCCCCCCC)OC(=O)CCCCCCCCCCCCC (some centres undefined) | >10 |  | 150 (≈ 91.3 nM) |  | 34 | 3.4 | 2.4 | 4 | 3.8 |
| CCCCCCCCCCCCCC(=O)O[C@H](CCCCCCCCCCC)CC(=O)N[C@H](CO)CO[C@@H]1OC(CO)[C@H](OP(=O)(O)O)C(OC(=O)C[C@@H](CCCCCCCCCCC)OC(=O)CCCCCCCCCCCCC)[C@@H]1NC(=O)C[C@@H](CCCCCCCCCCC)OC(=O)CCCCCCCCCCCCC (some centres undefined) | 10 | 3.5 | 9 (≈ 5.48 nM) | 4.9 | 21 | 2.2 | 1.6 | 3.8 | 4.3 |
| CCCCCCCCCCCCCC(=O)O[C@H](CCCCCCCCCCC)CC(=O)NC(CO[C@@H]1OC(CO)[C@H](OP(=O)(O)O)C(OC(=O)C[C@@H](CCCCCCCCCCC)OC(=O)CCCCCCCCCCCCC)[C@@H]1NC(=O)C[C@@H](CCCCCCCCCCC)OC(=O)CCCCCCCCCCCCC)C(=O)OC (some centres undefined) | 10 | 1.1 | 67 (≈ 40.1 nM) | 1.1 |  |  |  |  |  |
| CCCCCCCCCCCCCC(=O)O[C@H](CCCCCCCCCCC)CC(=O)NC(CO[C@@H]1OC(CO)[C@H](OP(=O)(O)O)C(OC(=O)C[C@@H](CCCCCCCCCCC)OC(=O)CCCCCCCCCCCCC)[C@@H]1NC(=O)C[C@@H](CCCCCCCCCCC)OC(=O)CCCCCCCCCCCCC)C(N)=O (some centres undefined) | 10 | 1.1 | 20 (≈ 12.1 nM) | 0.9 |  |  |  |  |  |
| CCCCCCCCCCC[C@H](CC(=O)NC(CO[C@@H]1OC(CO)[C@H](OP(=O)(O)O)C(OC(=O)C[C@@H](CCCCCCCCCCC)OC(=O)CCCCC)[C@@H]1NC(=O)C[C@@H](CCCCCCCCCCC)OC(=O)CCCCC)C(N)=O)OC(=O)CCCCC (some centres undefined) | >10 |  | > 10000 |  |  |  |  |  |  |
| CCCCCCCCCCCCCCCC(=O)O[C@H](CCCCCCCCCCC)CC(=O)N[C@H]1[C@@H](O)[C@H](O)[C@H](CO[C@@H]2O[C@@H](CO)[C@@H](OP(=O)(O)O)[C@H](OC(=O)C[C@@H](CCCCCCCCCCC)OC(=O)CCCCCCCCCCCCC)[C@@H]2NC(=O)C[C@@H](CCCCCCCCCCC)OC(=O)CCCCCCCCCCC)O[C@H]1O | 10 | 1.2 | 14 (≈ 8.09 nM) | 0.7 | 31 |  |  |  |  |
| CCCCCCCCCCC[C@H](CC(=O)NC(CO[C@@H]1OC(CO)[C@H](OP(=O)(O)O)C(OC(=O)C[C@@H](CCCCCCCCCCC)OC(=O)CCCCCCCCC)[C@@H]1NC(=O)C[C@@H](CCCCCCCCCCC)OC(=O)CCCCCCCCC)C(N)=O)OC(=O)CCCCCCCCC (some centres undefined) | 10 | 3.5 | 0.3 (≈ 0.202 nM) | 6.2 | 65 | 2.6 | 3.3 | 8.9 | 1.7 |
| CCCCCCCCCCCC(=O)O[C@H](CCCCCCCCCCC)CC(=O)NC(CO[C@@H]1OC(CO)[C@H](OP(=O)(O)O)C(OC(=O)C[C@@H](CCCCCCCCCCC)OC(=O)CCCCCCCCCCC)[C@@H]1NC(=O)C[C@@H](CCCCCCCCCCC)OC(=O)CCCCCCCCCCC)C(=O)O (some centres undefined) | <2.5 | 3.6 | 0.9 (≈ 0.572 nM) | 2 |  |  |  |  |  |
| CCCCCCCCCCC[C@H](CC(=O)N[C@@H](CO[C@@H]1OC(CO)[C@H](OP(=O)(O)O)C(OC(=O)C[C@@H](CCCCCCCCCCC)OC(=O)CCCCCCCCC)[C@@H]1NC(=O)C[C@@H](CCCCCCCCCCC)OC(=O)CCCCCCCCC)C(=O)O)OC(=O)CCCCCCCCC (some centres undefined) | <0.06 | >6 | 0.06 (≈ 0.0403 nM) | 23 | 58 | 4.2 | 2.8 | 18.9 | 6.8 |
| CCCCCCCCCCC[C@H](CC(=O)NCCO[C@@H]1OC(CO)[C@H](OP(=O)(O)O)C(OC(=O)C[C@@H](CCCCCCCCCCC)OC(=O)CCCCC)[C@@H]1NC(=O)C[C@@H](CCCCCCCCCCC)OC(=O)CCCCC)OC(=O)CCCCC (some centres undefined) | 10 |  | > 10000 |  |  |  |  |  |  |
| CCCCCCCCCCCCCC(=O)O[C@H](CCCCCCCCCCC)CC(=O)NCCCCO[C@@H]1OC(CO)[C@H](OP(=O)(O)O)C(OC(=O)C[C@@H](CCCCCCCCCCC)OC(=O)CCCCCCCCCCCCC)[C@@H]1NC(=O)C[C@@H](CCCCCCCCCCC)OC(=O)CCCCCCCCCCCCC (some centres undefined) | 10 | 1 | 51 (≈ 31.1 nM) | 0.3 | 58 |  |  |  |  |
